Compound activity as filed in PubChem.
INS promoter inh – TRM-6 insulin promoter activity inhibition; inhibition, % at 2 µM; hit rate 0.9% among 130,000; AID 1273; TRM-6 cells (human fetal islet line), insulin promoter-eGFP reporter, imaging; reporter expression induced with tamoxifen;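 active = inhibition above the mean plus 3 SD, with well images judged a real hit on visual review, cut at about 60% in these data, passing the limit was not always enough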
RAM inhibit – inhibitors of the yeast RAM network; inhibition, % at 50 µM; hit rate 1.8% among 190,000; S. cerevisiae dse1pr::URA3 reporter, 5-FOA growth OD615, 2 d; analog-sensitive cbk1-as2 kinase mutant strain; AID 868;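 active = inhibition above a set limit, 3 SD over mean compound inhibition, cut at about 8.4% in these data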;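 note: inhibition rescues growth on 5-FOA so higher OD means more RAM inhibition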
Ins promoter up – MIN6 insulin promoter up-regulation; MIN6 insulin promoter-GFP reporter, high-content imaging; active compounds read high; z-score at 5 µM; hit rate 0.3% among 190,000; AID 1625;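 active = z-score above 3 at 5 µM with at least 500 cells counted in the well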
Yeast growth inh – reduces growth of yeast BB579 in restrictive medium; inhibition, % at 10 µM; hit rate 0.51% among 140,000; S. cerevisiae BB579 growth, OD615, 48 h;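 active = inhibition above a set limit, 3 SD over the mean compound inhibition, cut at about 44% in these data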
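System: Saccharomyces cerevisiae DeaD strain BB579, replicative lifespan model yeast | Buffer or medium: Restrictive glucose-based CSMM-D medium | Times: 4 h preincubation and 48 h exposure at 30 °C | Detection: OD615 turbidity measurement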
Yeast lifespan up – extends the lifespan of yeast | AID 775 | hit rate 0.68% among 130,000 | S. cerevisiae growth with nicotinamide, OD615; deaD strain in restrictive glucose medium | inhibition of the nicotinamide effect, % at 10 µM;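 active = inhibition above a set limit, placed 3 SD over the median of all compounds, cut at about 26% in these data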
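Assay system: DeaD-strain S. cerevisiae. Medium: CSMM-D glucose medium, restrictive. Reagent: nicotinamide, 1.5 mM, co-present with compound. Compound: 10 µM single point, 0.25% DMSO. Schedule: culture preincubation 4 h, compound exposure 48 h, both 30 °C. Detection: absorbance at 615 nm.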
A number is an active result; . = inactive; / = not tested or not shown. This is a sample that favours compounds with a hit; in the whole collection about 3% have one here.

SMILES	INS promoter inh	RAM inhibit	Ins promoter up	Yeast growth inh	Yeast lifespan up
Cc1cccc(N/C(N)=N/c2nc(C)cc(=O)[nH]2)c1	.	.	/	/	/
O=c1c2cccc3c2c(nn1CN1CCOCC1)-c1ccccc1-3	.	.	.	93	.
Cc1oc2c(c1C(=O)Nc1cccc(C(=O)O)c1)CCCC2	66	.	/	.	.
CCOC(=O)c1c(NS(=O)(=O)c2ccc(Br)cc2)sc2c1CCC2	.	9.8	/	.	/
O=c1[nH]c(/C(Cl)=C/c2cccc(C(F)(F)F)c2)nc2cc(Cl)ccc12	.	.	.	.	.
O=C(Nc1cccc(NC(=O)C2CCCO2)c1)c1ccco1 (stereo not given)	/	.	.	/	/
NC(=O)[C@H]1CC2(CC(c3cccc(NC(=O)COc4ccc(Cl)cc4)c3)=NO2)CN1C(=O)Cc1ccc([N+](=O)[O-])cc1 (stereo not given in full)	/	/	.	/	/
CCC(=O)Nc1ccc2c(c1)ncn2-c1ccccc1	.	.	4.96	.	.
COCCCn1c(SCc2nc3ccccc3c(=O)[nH]2)nc2ccccc2c1=O	.	9.5	.	.	.
Cc1cc(C)n2c(SCc3ccc(Br)cc3)nnc2n1	/	/	.	/	/
Cc1ccc(Nc2cc(C)nn2-c2nc(C)cc(=O)[nH]2)cc1	.	.	.	100	.
COCCn1c(SCC(=O)Nc2cccc(C(=O)OC)c2)nc2ccccc2c1=O	/	8.8	.	.	.
CCCCOc1ccc(C(=O)N/C(=C\c2cccc([N+](=O)[O-])c2)C(=O)OC(C)C)cc1	/	8.8	.	.	.
O=S(=O)(/C=C/c1ccccc1)N1CCN(Cc2ccccc2)CC1	/	.	.	/	/
O=C1C=CC2C(c3ccc4c(c3)OCO4)CC1N2Cc1ccccc1 (stereo not given)	.	.	.	.	50.2
CCCCCn1c(CN2CCN(C)CC2)nc2c1c(=O)n(C)c(=O)n2C	/	.	.	.	.
CNC(=O)C(=O)N/N=C/c1cccnc1	/	/	.	/	/
O=C(Nc1cccc(Cl)c1)c1ccc2c(=O)n3c(nc2c1)CCCCC3	.	.	.	.	59
CCCOc1ccc(/C(O)=C2/C(=O)C(=O)N(c3cc(C)on3)C2c2ccc(C(=O)OC)cc2)cc1 (stereo not given)	.	11	.	.	.
O=C(Cn1[nH]c(=O)c2ccccc2c1=O)NNC(=O)c1ccccc1	.	.	/	/	/
CN(CC(O)CON=C1c2ccccc2-c2ccccc21)S(=O)(=O)c1ccc(Br)cc1 (stereo not given)	/	9.3	.	.	.
CC1(C)Cc2c(sc3nc(-c4ccccc4)oc(=O)c23)CO1	.	.	.	.	.
CC(C)NC(=O)N1CCN(c2ccncc2S(=O)(=O)N2CCOCC2)CC1	.	.	5.8	.	.
Nc1ccc(SC(F)(F)F)cc1C(=O)c1ccccc1	.	.	/	57	.
COC(=O)c1c(O)cc(=O)n2c1CCCCC2	/	.	.	/	/
SMILES	INS promoter inh	RAM inhibit	Ins promoter up	Yeast growth inh	Yeast lifespan up
CCC(=NCCc1c(C)[nH]c2ccc(C)cc12)C1=C(O)CC(c2ccccc2)CC1=O (stereo not given)	.	.	/	.	49.5
COC(=O)/C=c1/s/c(=C(\C#N)C(=O)NCc2ccco2)n(-c2ccc(C)cc2)c1=O	/	8.5	.	.	.
CN1CCS/C1=C/C=C1/SC(=S)N(Cc2ccccc2)C1=O	/	9.6	/	.	.
COC(=O)CC1C(=O)NCCN1C(=O)CSc1nc2ccc([N+](=O)[O-])cc2s1 (stereo not given)	/	.	.	/	/
Cc1noc(C)c1COc1ccc(C(=O)OCc2nnc(-c3ccc(Cl)cc3)o2)cc1	/	10.0	.	.	.
CCOC(=O)C1CCCN(C(=O)c2csc(-c3ccc4c(c3)CCO4)n2)C1 (stereo not given)	/	/	.	/	/
Cc1ccc2c(c1)C1CN(C)CCC1N2C(=O)COc1ccccc1F (stereo not given)	/	/	.	/	/
CS(=O)(=O)N(CC(O)CON=C1c2ccccc2-c2ccccc21)c1ccc(F)cc1 (stereo not given)	.	.	.	.	.
CCOC(=O)Cn1c(=O)c2c(nc3n2CCN3Cc2ccccc2)n(C)c1=O	.	.	.	.	29
Oc1ccc(N=Nc2n[nH]c(-c3ccc(Br)cc3)n2)cc1	.	8.8	.	.	.
Cc1ccc(Nc2nc3ccccc3nc2-n2nc(C)cc2C)cc1	/	8.7	.	.	.
O=C1NC(=S)S/C1=C\c1ccc(SCc2ccccc2)o1	/	10.0	.	.	.
N#C/C(=C\C1=C(N2CCOCC2)C(=C\c2ccc(Cl)cc2)/CC1)C(=O)Nc1ccccc1F	.	.	3.3	.	.
CCOc1ccc(C2/C(=C(\O)c3c(C)[nH]c(C(=O)OC)c3C)C(=O)C(=O)N2CCN(C)C)cc1 (stereo not given)	.	.	/	.	.
